System: U2OS
Assay: Multiplex assay against U2OS
Format: toxicity, cell-based
Details: human
Outline: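 Per cents of healthy-nucleus cells form the tubulin, mitochondrial-mass and membrane-permeability phenotype values. Live cells were stained at seeding with Hoechst33342, BioTracker Green Microtubule Cytoskeleton Dye, MitoTracker Red and Annexin V Alexa Fluor 680. After compound addition they were imaged on a CQ1 microscope at 37°C and 5% CO2, and CellPathfinder machine-learning gating split them into Hoechst high-intensity objects or normal cells, normal cells into healthy, pyknosed or fragmented nuclei, and pyknosed cells into mitotic or apoptotic.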

[1] = 12 h, 1 µM, compound concentration 1 uM, replicate 1
[2] = 12 h, 1 µM, compound concentration 1 uM, replicate 2
[3] = 12 h, 10 µM, compound concentration 10 uM, replicate 1
[4] = 12 h, 10 µM, compound concentration 10 uM, replicate 2
[5] = 24 h, 1 µM, compound concentration 1 uM, replicate 1
[6] = 24 h, 1 µM, compound concentration 1 uM, replicate 2
[7] = 24 h, 10 µM, compound concentration 10 uM, replicate 1
[8] = 24 h, 10 µM, compound concentration 10 uM, replicate 2
[9] = 48 h, 1 µM, compound concentration 1 uM, replicate 1
[10] = 48 h, 1 µM, compound concentration 1 uM, replicate 2
[11] = 48 h, 10 µM, compound concentration 10 uM, replicate 1
[12] = 48 h, 10 µM, compound concentration 10 uM, replicate 2

O=C(O)c1cc2ccccc2c(Cc2c(O)c(C(=O)O)cc3ccccc23)c1O [PAMOIC ACID]
Population Apoptotic (%) [1]: 85% | Population Fragmented Nuclei (%) [1]: 23% | Population Healthy Nuclei (%) [1]: 68% | Population Hoechst High Intensity Objects (%) [1]: 1% | Population Membrane Permeable-Phenotype (%) [1]: 2% | Population Mitochondria Different-Phenotype (%) [1]: 0% | Population Mitotic Cells (%) [1]: 15% | Population Normal (%) [1]: 98% | Population Pyknosed Nuclei (%) [1]: 8% | Population Tubulin-Different-Phenotype (%) [1]: 0% | Total Cell Count [1]: 246 | Population Apoptotic (%) [2]: 50% | Population Fragmented Nuclei (%) [2]: 15% | Population Healthy Nuclei (%) [2]: 73% | Population Hoechst High Intensity Objects (%) [2]: 0% | Population Membrane Permeable-Phenotype (%) [2]: 12% | Population Mitochondria Different-Phenotype (%) [2]: 6% | Population Mitotic Cells (%) [2]: 50% | Population Normal (%) [2]: 100% | Population Pyknosed Nuclei (%) [2]: 11% | Population Tubulin-Different-Phenotype (%) [2]: 13% | Total Cell Count [2]: 109 | Population Apoptotic (%) [3]: 75% | Population Fragmented Nuclei (%) [3]: 19% | Population Healthy Nuclei (%) [3]: 75% | Population Hoechst High Intensity Objects (%) [3]: 2% | Population Membrane Permeable-Phenotype (%) [3]: 6% | Population Mitochondria Different-Phenotype (%) [3]: 1% | Population Mitotic Cells (%) [3]: 25% | Population Normal (%) [3]: 97% | Population Pyknosed Nuclei (%) [3]: 4% | Population Tubulin-Different-Phenotype (%) [3]: 4% | Total Cell Count [3]: 259 | Population Apoptotic (%) [4]: 87% | Population Hoechst High Intensity Objects (%) [4]: 0% | Population Membrane Permeable-Phenotype (%) [4]: 5% | Population Mitochondria Different-Phenotype (%) [4]: 3% | Population Mitotic Cells (%) [4]: 12% | Population Normal (%) [4]: 100% | Population Pyknosed Nuclei (%) [4]: 5% | Population Tubulin-Different-Phenotype (%) [4]: 2% | Total Cell Count [4]: 140 | Population Apoptotic (%) [5]: 92% | Population Fragmented Nuclei (%) [5]: 18% | Population Healthy Nuclei (%) [5]: 72% | Population Hoechst High Intensity Objects (%) [5]: 1% | Population Membrane Permeable-Phenotype (%) [5]: 2% | Population Mitochondria Different-Phenotype (%) [5]: 0% | Population Mitotic Cells (%) [5]: 8% | Population Normal (%) [5]: 98% | Population Pyknosed Nuclei (%) [5]: 8% | Population Tubulin-Different-Phenotype (%) [5]: 1% | Total Cell Count [5]: 288 | Population Apoptotic (%) [6]: 76% | Population Fragmented Nuclei (%) [6]: 20% | Population Healthy Nuclei (%) [6]: 70% | Population Hoechst High Intensity Objects (%) [6]: 0% | Population Membrane Permeable-Phenotype (%) [6]: 11% | Population Mitochondria Different-Phenotype (%) [6]: 2% | Population Mitotic Cells (%) [6]: 23% | Population Normal (%) [6]: 99% | Population Pyknosed Nuclei (%) [6]: 9% | Population Tubulin-Different-Phenotype (%) [6]: 7% | Total Cell Count [6]: 139 | Population Apoptotic (%) [7]: 82% | Population Fragmented Nuclei (%) [7]: 17% | Population Healthy Nuclei (%) [7]: 76% | Population Hoechst High Intensity Objects (%) [7]: 3% | Population Membrane Permeable-Phenotype (%) [7]: 5% | Population Mitochondria Different-Phenotype (%) [7]: 2% | Population Mitotic Cells (%) [7]: 17% | Population Normal (%) [7]: 96% | Population Pyknosed Nuclei (%) [7]: 5% | Population Tubulin-Different-Phenotype (%) [7]: 3% | Total Cell Count [7]: 314 | Population Apoptotic (%) [8]: 90% | Population Fragmented Nuclei (%) [8]: 13% | Population Healthy Nuclei (%) [8]: 79% | Population Hoechst High Intensity Objects (%) [8]: 1% | Population Membrane Permeable-Phenotype (%) [8]: 7% | Population Mitochondria Different-Phenotype (%) [8]: 3% | Population Mitotic Cells (%) [8]: 9% | Population Normal (%) [8]: 98% | Population Pyknosed Nuclei (%) [8]: 6% | Population Tubulin-Different-Phenotype (%) [8]: 7% | Total Cell Count [8]: 163 | Population Apoptotic (%) [9]: 83% | Population Fragmented Nuclei (%) [9]: 16% | Population Healthy Nuclei (%) [9]: 74% | Population Hoechst High Intensity Objects (%) [9]: 1% | Population Membrane Permeable-Phenotype (%) [9]: 2% | Population Mitochondria Different-Phenotype (%) [9]: 1% | Population Mitotic Cells (%) [9]: 16% | Population Normal (%) [9]: 98% | Population Pyknosed Nuclei (%) [9]: 9% | Population Tubulin-Different-Phenotype (%) [9]: 2% | Total Cell Count [9]: 469 | Population Apoptotic (%) [10]: 90% | Population Fragmented Nuclei (%) [10]: 11% | Population Healthy Nuclei (%) [10]: 76% | Population Hoechst High Intensity Objects (%) [10]: 2% | Population Membrane Permeable-Phenotype (%) [10]: 9% | Population Mitochondria Different-Phenotype (%) [10]: 3% | Population Mitotic Cells (%) [10]: 10% | Population Normal (%) [10]: 97% | Population Pyknosed Nuclei (%) [10]: 11% | Population Tubulin-Different-Phenotype (%) [10]: 5% | Total Cell Count [10]: 177 | Population Apoptotic (%) [11]: 96% | Population Fragmented Nuclei (%) [11]: 15% | Population Healthy Nuclei (%) [11]: 77% | Population Hoechst High Intensity Objects (%) [11]: 3% | Population Membrane Permeable-Phenotype (%) [11]: 5% | Population Mitochondria Different-Phenotype (%) [11]: 1% | Population Mitotic Cells (%) [11]: 3% | Population Normal (%) [11]: 96% | Population Pyknosed Nuclei (%) [11]: 6% | Population Tubulin-Different-Phenotype (%) [11]: 4% | Total Cell Count [11]: 455 | Population Apoptotic (%) [12]: 89% | Population Fragmented Nuclei (%) [12]: 20% | Population Healthy Nuclei (%) [12]: 66% | Population Hoechst High Intensity Objects (%) [12]: 0% | Population Membrane Permeable-Phenotype (%) [12]: 6% | Population Mitochondria Different-Phenotype (%) [12]: 2% | Population Mitotic Cells (%) [12]: 10% | Population Normal (%) [12]: 99% | Population Pyknosed Nuclei (%) [12]: 13% | Population Tubulin-Different-Phenotype (%) [12]: 2% | Total Cell Count [12]: 218

From ChEMBL document CHEMBL5058577, “EUbOPEN Chemogenomics Library 2 (Multiplex)” (2022)
